ChEMBL document CHEMBL1125678, “Quinazolineacetic acids and related analogues as aldose reductase inhibitors” (J Med Chem, 1991)

How the values were obtained:
[1] = target: Aldo-keto reductase family 1 member B1 (Bos taurus) (UniProt P16116); experiment: In vitro inhibition of aldose reductase in partially purified bovine lens preparation at a concentration of 10e -7M.
Outline: (§1)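 Enzyme from bovine lens, partially purified by the cited method with the final chromatographic step omitted. DL-Glyceraldehyde was the substrate. Test compounds were run in duplicate at 1×10⁻⁵, 1×10⁻⁶, 1×10⁻⁷ or 4×10⁻⁸ M. Values are % inhibition of enzymatic activity.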

[2] = target: Aldo-keto reductase family 1 member B1 (Bos taurus) (UniProt P16116); experiment: In vitro inhibition of aldose reductase in partially purified bovine lens preparation at a concentration of 4*10e -8M.; outline: as §1
[3] = test system: Rattus norvegicus; experiment: In vivo inhibition of galactitol accumulation in the sciatic nerve of rats fed 20% galactose for 4 day at 101 mg/kg/day dose; NS = No Significant inhibition of polyol accumulation; type: functional, organism-based
Outline: (§2)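 Male Sprague-Dawley rats (50–70 g) in groups of six were fed chow with 20% (w/w) galactose. Controls received 20% glucose instead. Test compound was mixed into the diet, and dose was calculated from actual food intake. Rats were killed by decapitation after 4 days. Result is % lowering of tissue galactitol versus galactose-fed controls, as the mean of six animals, compared by Dunnett's multiple comparison.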

[4] = test system: Rattus norvegicus; experiment: In vivo inhibition of galactitol accumulation in the diaphragm of rats fed 20% galactose for 4 day at 101 mg/kg/day dose; NS = No Significant inhibition of polyol accumulation; type: functional, organism-based; outline: as §2
[5] = target: Aldo-keto reductase family 1 member B1 (Bos taurus) (UniProt P16116); experiment: In vitro inhibition of aldose reductase in partially purified bovine lens preparation at a concentration of 10e-6 M.; outline: as §1
[6] = test system: Rattus norvegicus; experiment: In vivo inhibition of galactitol accumulation in the sciatic nerve of rats fed 20% galactose for 4 day at 99 mg/kg/day dose; NS = No Significant inhibition of polyol accumulation; type: functional, organism-based
[7] = test system: Rattus norvegicus; experiment: In vivo inhibition of galactitol accumulation in the diaphragm of rats fed 20% galactose for 4 day at 99 mg/kg/day dose; NS = No Significant inhibition of polyol accumulation; type: functional, organism-based; outline: as §2
[8] = test system: Rattus norvegicus; experiment: In vivo inhibition of galactitol accumulation in the diaphragm of rats fed 20% galactose for 4 day at 102 mg/kg/day dose; type: functional; outline: as §2
[9] = test system: Rattus norvegicus; experiment: (§3) In vivo inhibition of galactitol accumulation in the sciatic nerve of rats fed 20% galactose for 4 day at 95 mg/kg/day dose; NS= No Significant inhibition of polyol accumulation; type: functional, organism-based
[10] = test system: Rattus norvegicus; experiment: In vivo inhibition of galactitol accumulation in the diaphragm of rats fed 20% galactose for 4 day at 100 mg/kg/day dose; type: functional; outline: as §2
[11] = test system: Rattus norvegicus; experiment: In vivo inhibition of galactitol accumulation in the sciatic nerve of rats fed 20% galactose for 4 day at 100 mg/kg/day dose; type: functional; outline: as §2
[12] = target: Aldo-keto reductase family 1 member B1 (Bos taurus) (UniProt P16116); experiment: In vitro inhibition of aldose reductase in partially purified bovine lens preparation at a concentration of 10e -6M.; type: functional; outline: as §1
[13] = test system: Rattus norvegicus; experiment: In vivo inhibition of galactitol accumulation in the sciatic nerve of rats fed 20% galactose for 4 day at 58 mg/kg/day dose; NS = No Significant inhibition of polyol accumulation; type: functional, organism-based; outline: as §2
[14] = test system: Rattus norvegicus; experiment: In vivo inhibition of galactitol accumulation in the diaphragm of rats fed 20% galactose for 4 day at 58 mg/kg/day dose; NS = No Significant inhibition of polyol accumulation; type: functional, organism-based; outline: as §2
[15] = target: Aldo-keto reductase family 1 member B1 (Bos taurus) (UniProt P16116); experiment: in vitro inhibition of aldose reductase in partially purified bovine lens preparation at a concentration of 10e -6M.
[16] = target: Aldo-keto reductase family 1 member B1 (Bos taurus) (UniProt P16116); experiment: in vitro inhibition of Aldose reductase in partially purified bovine lens preparation at a concentration of 10e-6 M.
[17] = test system: Rattus norvegicus; experiment: In vivo inhibition of galactitol accumulation in the sciatic nerve of rats fed 20% galactose for 4 day at 96 mg/kg/day dose; NS = No Significant inhibition of polyol accumulation; type: functional, organism-based
[18] = test system: Rattus norvegicus; experiment: In vivo inhibition of galactitol accumulation in the diaphragm of rats fed 20% galactose for 4 day at 96 mg/kg/day dose; type: functional; outline: as §2
[19] = test system: Rattus norvegicus; experiment: In vivo inhibition of galactitol accumulation in the diaphragm of rats fed 20% galactose for 4 day at 95 mg/kg/day dose; type: functional; outline: as §2
[20] = test system: Rattus norvegicus; experiment: In vivo inhibition of galactitol accumulation in the sciatic nerve of rats fed 20% galactose for 4 day at 95 mg/kg/day dose; type: functional
[21] = target: Aldo-keto reductase family 1 member B1 (Bos taurus) (UniProt P16116); experiment: In vitro inhibition of Aldose reductase in partially purified bovine lens preparation at a concentration of 10e -7M.; outline: as §1
[22] = target: Aldo-keto reductase family 1 member B1 (Bos taurus) (UniProt P16116); experiment: In vitro inhibition of Aldose reductase in partially purified bovine lens preparation at a concentration of 4*10e -8M.; outline: as §1
[23] = test system: Rattus norvegicus; experiment: In vivo inhibition of galactitol accumulation in the diaphragm of rats fed 20% galactose for 4 day at 101 mg/kg/day dose; type: functional; outline: as §2
[24] = test system: Rattus norvegicus; experiment: In vivo inhibition of galactitol accumulation in the sciatic nerve of rats fed 20% galactose for 4 day at 96 mg/kg/day dose; type: functional
[25] = test system: Rattus norvegicus; experiment: as §3; type: functional, organism-based; remark: listed apart in the source
[26] = test system: Rattus norvegicus; experiment: In vivo inhibition of galactitol accumulation in the sciatic nerve of rats fed 20% galactose for 4 day at 82 mg/kg/day dose; NS = No Significant inhibition of polyol accumulation; type: functional, organism-based; outline: as §2
[27] = test system: Rattus norvegicus; experiment: In vivo inhibition of galactitol accumulation in the diaphragm of rats fed 20% galactose for 4 day at 82 mg/kg/day dose; NS = No Significant inhibition of polyol accumulation; type: functional, organism-based; outline: as §2
[28] = target: Aldo-keto reductase family 1 member B1 (Bos taurus) (UniProt P16116); experiment: In vitro inhibition of aldose reductase in partially purified bovine lens preparation at a concentration of 10e -5M.; settings: in the assay text read “10e -6M” for “10e -5M”; outline: as §1
[29] = test system: Rattus norvegicus; experiment: In vivo inhibition of galactitol accumulation in the sciatic nerve of rats fed 20% galactose for 4 day at 70 mg/kg/day dose; type: functional; outline: as §2
[30] = test system: Rattus norvegicus; experiment: In vivo inhibition of galactitol accumulation in the diaphragm of rats fed 20% galactose for 4 day at 70 mg/kg/day dose; type: functional; outline: as §2

Question: `O=C(O)Cn1c2ccc(Cl)cc2c(=O)n1Cc1ccc(Cl)c(Cl)c1` was tested. Which inhibition [1] did it give?
Answer: 63%

Question: And the inhibition [2]?
Answer: 34%

Question: And the Lowering [3]?
Answer: Not significant

Question: What about the Lowering [4] of the same compound?
Answer: Not significant

Question: Which results are given for `CCc1nc2ccc(Br)cc2c(=O)n1CC(=O)O`?
Answer: inhibition [1]: 13%; inhibition [5]: 57%; Lowering [3]: Not significant; Lowering [4]: Not significant

Question: With `O=C(O)Cn1c(=O)n(Cc2ccc(Cl)c(Cl)c2)c(=O)c2c3c(sc21)CCCC3` as the compound, how does the inhibition [1] read?
Answer: 89%

Question: And the inhibition [2]?
Answer: 63%

Question: What about the Lowering [6] of the same compound?
Answer: Not significant

Question: And the Lowering [7]?
Answer: Not significant

Question: What does the source list for `O=C(O)Cn1c(=O)c2cc(Br)ccc2n(Cc2ccc(F)c(F)c2)c1=O`?
Answer: inhibition [1]: 30%; inhibition [2]: 20%; Lowering [8]: 40%; Lowering [9]: Not significant

Question: How did the inhibition [1] turn out when `COc1ccc2c(c1)c(=O)n(CC(=O)O)c(=O)n2Cc1ccc(Cl)c(Cl)c1` was run?
Answer: 85%

Question: And the inhibition [2]?
Answer: 49%

Question: What about the Lowering [10] of the same compound?
Answer: 70%

Question: And the Lowering [11]?
Answer: 63%

Question: Which inhibition [12] does the source give for `Cc1c(-c2ccccc2)n(Cc2ccc(Cl)c(Cl)c2)c(=O)n(CC(=O)O)c1=O` here?
Answer: 68%

Question: And the inhibition [1]?
Answer: 22%

Question: What about the inhibition [2] of the same compound?
Answer: 16%

Question: And the Lowering [13]?
Answer: Not significant

Question: What about the Lowering [14] of the same compound?
Answer: Not significant

Question: For `Cc1c(C)n(Cc2ccc(Cl)c(Cl)c2)c(=O)n(CC(=O)O)c1=O`, which inhibition [1] is on record?
Answer: 39%

Question: And the inhibition [2]?
Answer: 28%

Question: What about the Lowering [6] of the same compound?
Answer: Not significant

Question: What about the Lowering [7] of the same compound?
Answer: Not significant

Question: And the inhibition [15]?
Answer: 83%

Question: What does the source list for `O=C(O)Cn1c(=O)c2ccccc2n1Cc1ccc(Br)cc1F`?
Answer: inhibition [16]: 40%; Lowering [17]: Not significant; Lowering [18]: 24%

Question: Which results are given for `O=C(O)Cn1c(=O)c2cccc(F)c2n(Cc2ccc(Br)cc2F)c1=O`?
Answer: inhibition [1]: 77%; inhibition [2]: 53%; Lowering [19]: 70%; Lowering [20]: 49%

Question: For `O=C(O)Cn1c2ccc([N+](=O)[O-])cc2c(=O)n1Cc1ccc(Br)cc1F`, which inhibition [21] is on record?
Answer: 60%

Question: What about the inhibition [22] of the same compound?
Answer: 36%

Question: What about the Lowering [3] of the same compound?
Answer: Not significant

Question: And the Lowering [23]?
Answer: 22%

Question: With `O=C(O)Cn1c(=O)c2cc(Br)ccc2n(Cc2ccc(Br)cc2F)c1=O` as the compound, how does the inhibition [21] read?
Answer: 83%

Question: And the inhibition [22]?
Answer: 71%

Question: What about the Lowering [24] of the same compound?
Answer: 60%

Question: And the Lowering [18]?
Answer: 76%

Question: `O=C(O)CN1C(=O)c2cc(Cl)ccc2N(Cc2ccc(Br)cc2F)[S+]1[O-]` (stereo not given) was tested. Which inhibition [1] did it give?
Answer: 21%

Question: And the inhibition [2]?
Answer: 8%

Question: And the Lowering [9]?
Answer: Not significant

Question: What about the Lowering [25] of the same compound?
Answer: Not significant

Question: For `Cc1nc2ccc(Br)cc2c(=O)n1CC(=O)O`, which inhibition [1] is on record?
Answer: 20%

Question: What about the inhibition [5] of the same compound?
Answer: 63%

Question: What about the Lowering [26] of the same compound?
Answer: Not significant

Question: And the Lowering [27]?
Answer: Not significant

Question: How did the inhibition [1] turn out when `O=C(O)Cn1c(=O)c2cc(Br)ccc2n(Cc2ccc(Br)cc2)c1=O` was run?
Answer: 59%

Question: And the inhibition [2]?
Answer: 39%

Question: What about the Lowering [10] of the same compound?
Answer: 36%

Question: And the Lowering [11]?
Answer: 24%

Question: How did the inhibition [1] turn out when `O=C(O)Cn1c(=O)c2cc([N+](=O)[O-])ccc2n(Cc2ccc(Br)cc2F)c1=O` was run?
Answer: 71%

Question: And the inhibition [2]?
Answer: 38%

Question: What about the Lowering [9] of the same compound?
Answer: Not significant

Question: And the Lowering [25]?
Answer: Not significant

Question: For `O=C(O)Cn1c(=O)[nH]c2ccc(Br)cc2c1=O`, which inhibition [28] is on record?
Answer: 64%

Question: `O=C(O)Cn1c(=O)n(Cc2ccc(Cl)c(Cl)c2)c(=S)c2cc(Cl)ccc21` was tested. Which inhibition [1] did it give?
Answer: 89%

Question: What about the inhibition [2] of the same compound?
Answer: 54%

Question: And the Lowering [29]?
Answer: 28%

Question: What about the Lowering [30] of the same compound?
Answer: 50%

Question: How did the inhibition [1] turn out when `O=C(O)Cn1c(=O)c2ccc(Cl)cc2n(Cc2ccc(Br)cc2F)c1=O` was run?
Answer: 76%

Question: And the inhibition [2]?
Answer: 55%

Question: And the Lowering [19]?
Answer: 74%

Question: And the Lowering [20]?
Answer: 42%
